Active and inactive are the calls of the source. The rule behind the calls is not given here.
How the values were obtained:
HeLa [1] = experiment: Cytotoxicity against human HeLa cells; assay type: functional, cell-based
K562 = experiment: Cytotoxicity against human K562 cells; assay type: functional, cell-based
HeLa [2] = experiment: Cytostatic activity against human HeLa cells assessed as inhibition of cell proliferation after 72 hrs by Coulter counter analysis; assay type: functional, cell-based
In short: (§1)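 Each well received (5–7.5) × 10^4 tumor cells plus compound. L1210 cells grew 48 h and CEM and HeLa cells grew 72 h, at 37 °C in humidified CO2. Cells were then counted electronically, and IC50 was taken as the concentration inhibiting proliferation by 50%.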

CCRF-CEM = experiment: Cytostatic activity against human CEM cells assessed as inhibition of cell proliferation after 72 hrs by Coulter counter analysis; assay type: functional, cell-based; in short: as §1
L1210 = experiment: Cytostatic activity against mouse L1210 cells assessed as inhibition of cell proliferation after 48 hrs by Coulter counter analysis; assay type: functional, cell-based; settings: L1210, 48 h; in short: as §1
MDCK = experiment: Cytotoxicity against dog MDCK cells assessed as alteration of cell morphology up to 100 uM by microscopic analysis; assay type: cell-based, Canis lupus familiaris
In short: (§2)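 Uninfected host-cell cultures were exposed to compound and examined by microscopy. Cytotoxicity was expressed as the minimum cytotoxic concentration (MCC) causing a microscopically detectable alteration of normal cell morphology.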

[3] = Cytotoxicity against cat CRFK cells assessed as alteration of cell morphology up to 100 uM by microscopic analysis; assay type: cell-based, Felis catus; in short: as §2
Vero = experiment: Cytotoxicity against african green monkey Vero cells assessed as alteration of cell morphology up to 100 uM by microscopic analysis; assay type: cell-based; settings: chlorocebus sabaeus; in short: as §2
HeLa [4] = experiment: Cytotoxicity against human HeLa cells assessed as alteration of cell morphology up to 100 uM by microscopic analysis; assay type: cell-based; in short: as §2
HEL = experiment: Cytotoxicity against human HEL cells assessed as alteration of cell morphology up to 100 uM by microscopic analysis; assay type: cell-based; in short: as §2
[5] = tested on: Human immunodeficiency virus 2; experiment: Antiviral activity against Human immunodeficiency virus 2 ROD infected in human CEM cells assessed as reduction of virus-induced giant cell formation at 250 uM after 4 to 5 days; assay type: functional, organism-based; settings: CCRF-CEM
In short: (§3)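 CEM cells at 3 × 10^5 cells/mL were infected with HIV at 100 CCID50 per mL in the presence of compound dilutions. They were held 4–5 days at 37 °C in humidified CO2. Syncytium (giant cell) formation was scored microscopically, and EC50 was taken as the concentration inhibiting giant cell formation by 50%.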

[6] = tested on: Human immunodeficiency virus 1; experiment: Antiviral activity against Human immunodeficiency virus 1 3B infected in human CEM cells assessed as reduction of virus-induced giant cell formation at 250 uM after 4 to 5 days; assay type: functional, organism-based; settings: CCRF-CEM; in short: as §3
Feline coronavirus = experiment: Antiviral activity against Feline coronavirus infected in cat CRFK cells assessed as reduction of virus-induced cytopathogenicity at 250 uM; assay type: functional, organism-based
Felid alphaherpesvirus 1 = experiment: Antiviral activity against Feline herpes virus infected in cat CRFK cells assessed as reduction of virus-induced cytopathogenicity at 250 uM; assay type: functional, organism-based
Influenza B virus = experiment: Antiviral activity against Influenza B virus infected in dog MDCK cells assessed as reduction of virus-induced cytopathogenicity at 250 uM; assay type: functional, organism-based
In short: (§4)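 Confluent cell monolayers were infected with 100 CCID50 of virus while exposed to varying compound concentrations. Cytopathicity was scored once it was complete in untreated infected controls. EC50 was taken as the concentration that reduced virus-induced cytopathogenicity by 50%.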

Influenza A virus [7] = experiment: Antiviral activity against Influenza A virus H3N2 infected in dog MDCK cells assessed as reduction of virus-induced cytopathogenicity at 250 uM; assay type: functional, organism-based; in short: as §4
Influenza A virus [8] = experiment: Antiviral activity against Influenza A virus H1N1 infected in dog MDCK cells assessed as reduction of virus-induced cytopathogenicity at 250 uM; assay type: functional, organism-based; in short: as §4
Punta Toro virus = experiment: Antiviral activity against Punta Toro virus infected in african green monkey Vero cells assessed as reduction of virus-induced cytopathogenicity at 250 uM; assay type: functional, organism-based
In short: (§5)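 Confluent monolayers (HEL fibroblasts, Vero, or HeLa cells as listed) were infected with 100 CCID50 of virus in the presence of varying compound concentrations. Virus-induced cytopathicity or plaque formation was scored once cytopathicity was complete in untreated infected controls. EC50 was taken as the concentration reducing cytopathogenicity or plaque formation by 50%.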

Sindbis virus = experiment: Antiviral activity against Sindbis virus infected in african green monkey Vero cells assessed as reduction of virus-induced cytopathogenicity at 250 uM; assay type: functional, organism-based; in short: as §5
Coxsackievirus B4 = experiment: Antiviral activity against Coxsackievirus B4 infected in african green monkey Vero cells assessed as reduction of virus-induced cytopathogenicity at 250 uM; assay type: functional, organism-based; in short: as §5
[9] = tested on: Mammalian orthoreovirus 1; experiment: Antiviral activity against Reovirus 1 infected in african green monkey Vero cells assessed as reduction of virus-induced cytopathogenicity at 250 uM; assay type: functional, organism-based; in short: as §5
Human respirovirus 3 = experiment: Antiviral activity against Parainfluenza virus 3 infected in african green monkey Vero cells assessed as reduction of virus-induced cytopathogenicity at 250 uM; assay type: functional, organism-based; in short: as §5
[10] = tested on: Respiratory syncytial virus; experiment: Antiviral activity against Respiratory syncytial virus long infected in human HeLa cells assessed as reduction of virus-induced cytopathogenicity at 250 uM; assay type: functional, organism-based; in short: as §5
[11] = tested on: Vesicular stomatitis virus; experiment: Antiviral activity against Vesicular stomatitis virus infected in human HeLa cells assessed as reduction of virus-induced cytopathogenicity at 250 uM; assay type: functional, organism-based; in short: as §4
Human alphaherpesvirus 1 [12] = experiment: Antiviral activity against thymidine kinase-deficient, ACV-resistant Herpes simplex virus 1 KOS infected in human HEL cells assessed as reduction of virus-induced cytopathogenicity at 250 uM; assay type: functional, organism-based; in short: as §4
[13] = tested on: Vesicular stomatitis virus; experiment: Antiviral activity against Vesicular stomatitis virus infected in human HEL cells assessed as reduction of virus-induced cytopathogenicity at 250 uM; assay type: functional, organism-based; in short: as §4
Human alphaherpesvirus 2 = experiment: Antiviral activity against Herpes simplex virus 2 G infected in human HEL cells assessed as reduction of virus-induced cytopathogenicity at 250 uM; assay type: functional, organism-based; settings: strain G; in short: as §5
Human alphaherpesvirus 1 [14] = experiment: Antiviral activity against Herpes simplex virus 1 KOS infected in human HEL cells assessed as reduction of virus-induced cytopathogenicity at 250 uM; assay type: functional, organism-based; in short: as §5

Compound | IC50 (HeLa [2]) [µM] | IC50 (CCRF-CEM) [µM] | IC50 (L1210) [µM] | Activity (MDCK) | Activity [3] | Activity (Vero) | Activity (HeLa [4]) | Activity (HEL) | inhibition [5] | inhibition [6] | inhibition (Feline coronavirus) | inhibition (Felid alphaherpesvirus 1) | inhibition (Influenza B virus) | inhibition (Influenza A virus [7]) | inhibition (Influenza A virus [8]) | inhibition (Punta Toro virus) | inhibition (Sindbis virus) | inhibition (Coxsackievirus B4) | inhibition [9] | inhibition (Human respirovirus 3) | further results
CCOP(=O)(OCC)C1CC(c2cccc3ccccc23)ON1C (centres undefined) |  |  |  |  |  |  |  |  |  |  |  |  |  |  |  |  |  |  |  |  | IC50 (HeLa [1]): 50 µM
CCOP(=O)(OCC)C1CC(c2ccc3ccccc3c2)ON1C (centres undefined) |  |  |  |  |  |  |  |  |  |  |  |  |  |  |  |  |  |  |  |  | IC50 (K562): 90 µM
CCOP(=O)(OCC)[C@@H]1C[C@H](C(=O)Nc2ccc(C(C)=O)cc2)ON1C (racemic) | 211 | 227 | 150 | Non-toxic | Non-toxic | Non-toxic | Non-toxic | Non-toxic | inactive | inactive | inactive | inactive | inactive | inactive | inactive | inactive | inactive | inactive | inactive | inactive | inhibition [10]: inactive; inhibition [11]: inactive; inhibition (Human alphaherpesvirus 1 [12]): inactive; inhibition [13]: inactive; inhibition (Human alphaherpesvirus 2): inactive; inhibition (Human alphaherpesvirus 1 [14]): inactive
CCOP(=O)(OCC)[C@H]1C[C@H](C(=O)Nc2cccc(Br)c2)ON1C (racemic) | 180 | ≥ 250 | > 250 | Non-toxic | Non-toxic | Non-toxic | Non-toxic | Non-toxic | inactive | inactive | inactive | inactive | inactive | inactive | inactive | inactive | inactive | inactive | inactive | inactive | inhibition [10]: inactive; inhibition [11]: inactive; inhibition (Human alphaherpesvirus 1 [12]): inactive; inhibition [13]: inactive; inhibition (Human alphaherpesvirus 2): inactive; inhibition (Human alphaherpesvirus 1 [14]): inactive
CCOP(=O)(OCC)[C@H]1C[C@H](C(=O)Nc2ccc(Br)cc2)ON1C (mixture of isomers) | ≥ 250 | 227 | 177 | Non-toxic | Non-toxic | Non-toxic | Non-toxic | Non-toxic | inactive | inactive | inactive | inactive | inactive | inactive | inactive | inactive | inactive | inactive | inactive | inactive | inhibition [10]: inactive; inhibition [11]: inactive; inhibition (Human alphaherpesvirus 1 [12]): inactive; inhibition [13]: inactive; inhibition (Human alphaherpesvirus 2): inactive; inhibition (Human alphaherpesvirus 1 [14]): inactive
CCOP(=O)(OCC)[C@@H]1C[C@H](C(=O)Nc2ccc(Cl)cc2)ON1C (mixture of isomers) | > 250 | ≥ 250 | 170 | Non-toxic | Non-toxic | Non-toxic | Non-toxic | Non-toxic | inactive | inactive | inactive | inactive | inactive | inactive | inactive | inactive | inactive | inactive | inactive | inactive | inhibition [10]: inactive; inhibition [11]: inactive; inhibition (Human alphaherpesvirus 1 [12]): inactive; inhibition [13]: inactive; inhibition (Human alphaherpesvirus 2): inactive; inhibition (Human alphaherpesvirus 1 [14]): inactive
CCOP(=O)(OCC)[C@@H]1C[C@H](C(=O)Nc2ccccc2F)ON1C (racemic) | 177 | 145 | 130 | Non-toxic | Non-toxic | Non-toxic | Non-toxic | Non-toxic | inactive | inactive | inactive | inactive | inactive | inactive | inactive | inactive | inactive | inactive | inactive | inactive | inhibition [10]: inactive; inhibition [11]: inactive; inhibition (Human alphaherpesvirus 1 [12]): inactive; inhibition [13]: inactive; inhibition (Human alphaherpesvirus 2): inactive; inhibition (Human alphaherpesvirus 1 [14]): inactive
CCOP(=O)(OCC)[C@H]1C[C@H](C(=O)Nc2ccccc2[N+](=O)[O-])ON1C (mixture of isomers) | > 250 | ≥ 250 | 168 | Non-toxic | Non-toxic | Non-toxic | Non-toxic | Non-toxic | inactive | inactive | inactive | inactive | inactive | inactive | inactive | inactive | inactive | inactive | inactive | inactive | inhibition [10]: inactive; inhibition [11]: inactive; inhibition (Human alphaherpesvirus 1 [12]): inactive; inhibition [13]: inactive; inhibition (Human alphaherpesvirus 2): inactive; inhibition (Human alphaherpesvirus 1 [14]): inactive
CCOP(=O)(OCC)[C@H]1C[C@H](C(=O)Nc2cccc(F)c2)ON1C (mixture of isomers) | > 250 | > 250 | > 250 | Non-toxic | Non-toxic | Non-toxic | Non-toxic | Non-toxic | inactive | inactive | inactive | inactive | inactive | inactive | inactive | inactive | inactive | inactive | inactive | inactive | inhibition [10]: inactive; inhibition [11]: inactive; inhibition (Human alphaherpesvirus 1 [12]): inactive; inhibition [13]: inactive; inhibition (Human alphaherpesvirus 2): inactive; inhibition (Human alphaherpesvirus 1 [14]): inactive
